# STAT3 act – increases IL-6 driven STAT3 reporter signal; U3A cells, IL-6 STAT3-luciferase reporter, luminescence; 100% = signal with IL-6 EC80 alone; activation (% of control), % at 5.6 µM; hit rate 0.91% among 190,000;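 active = activation above the screen-wide mean of compound activation plus 3 SD, cut at about 130% in these data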;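 also: 0% = background luminescence of wells with medium and substrate only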
#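 System – human U3A cells carrying STAT3-luciferase construct · Probe or stimulus – Interleukin-6, 33 ng/mL · Schedule – compound 1 h, then IL-6 6 h at 37 °C · Signal – luminescence from STAT3-driven luciferase reporter · Evaluation – percent of IL-6-only median luminescence · Benchmarks – IL-6-only high control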
# STAT3 inh – reduces IL-6 driven STAT3 reporter signal; hit rate 0.89% among 190,000; U3A cells, IL-6 STAT3-luciferase reporter, luminescence; host cell line lacks STAT1; inhibition, % at 5.5 µM;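 active = inhibition above the mean inhibition across all screened compounds plus 3 SD, cut at about 44% in these data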;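 also: 0% = DMSO only wells and 100% = 100 µM nifuroxazide control wells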
# APP 5'UTR act – APP 5'UTR luciferase reporter activation. activation, % at 2 µM. SH-SY5Y APP 5'UTR luciferase reporter, luminescence; zero percent = DMSO vehicle wells. hit rate 1% among 190,000. AID 1276;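 active = activation above a set limit, based on mean plus 3 SD of controls, cut at about 140% in these data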
# STAT1 blocker – STAT1 signaling inhibition; inhibition, % at 5.5 µM; AID 920; NIH 3T3 STAT1-luciferase reporter, IFN-gamma, luminescence; hit rate 0.35% among 200,000;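 active = inhibition above a set limit, the mean inhibition across all tested compounds plus 3 SD, cut at about 34% in these data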;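 also: 0% = IFN-gamma with DMSO and 100% = IFN-gamma with 300 µM nifuroxazide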
# NF-kB expr up – raises NF-kB expression in human neuronal cells | NF-kB reporter expression; hits give high values | fold change at 12.5 µM | hit rate 1.6% among 190,000 | AID 1239; in the data active = fold change above about 3.3
# STAT1 activator – increases IFN-gamma driven STAT1 reporter signal. NIH 3T3 STAT1-luciferase reporter, luminescence; 100% = IFN-gamma alone, no compound. activation (% of control), % at 5.5 µM. hit rate 2.6% among 200,000. AID 932;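 active = activation above the screen-wide mean activation plus 3 SD, cut at about 130% in these data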;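 also: raw ratio to IFN-gamma control signal so 100% means no change and 0% no light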
# The depositor's hits bear a star; . = no result shown. Compounds with a hit are over-represented: about 5.1% of the library has one in this group of screens.
SMILES,STAT3 act,STAT3 inh,APP 5'UTR act,STAT1 blocker,NF-kB expr up,STAT1 activator
Cc1ccc(NC(=O)c2ccco2)cc1C,97,11,105,-35,2.4,132*
Clc1ccccc1-c1nc(-c2cccnc2)no1,120,-21,111,-31,1.4,129*
COc1ccc(C(=O)CSc2nnc(NC(=O)C3CC(=O)N(c4ccccc4)C3)s2)cc1 (stereo not given),106,-5,5,-9,1,108
COC(=O)c1sc(NC(=S)NC(=O)c2ccccc2C)nc1C,98,7,7,-19,1.2,116
Cc1ccc(CNC(=O)c2ccc([N+](=O)[O-])o2)cc1,86,22,5,6,3.5*,95
COc1ccc2[nH]c3c(NCCC4=CCCCC4)ncnc3c2c1,85,27,75,-16,1.4,113
O=C1C(C=NCc2ccncc2)=C(O)c2ccccc21,108,-4,17,-5,1.1,105
O=C(O)c1cccc(N/N=C/c2ccc(-c3ccccc3)cc2)c1,62,48*,68,47*,16*,55
O=C(/C=C\c1ccccc1OC(=O)c1ccccc1F)c1cc2ccccc2o1,118,-17,87,4,4.3*,96
O=C(O)c1ccccc1Nc1ccc([N+](=O)[O-])cc1,110,-15,3,-44,2.3,139*
Cc1c(NC(=S)NC(NC(=O)C(C)(C)C)C(Cl)(Cl)Cl)c(=O)n(-c2ccccc2)n1C (stereo not given),97,8,2,-5,1.1,104
O=C(Nc1nc(-c2cccs2)cs1)c1ccc(Cl)cc1,92,10,19,-22,1.6,119
O=C1/C(=C\c2ccco2)CCC/C1=C\c1ccco1,104,-7,101,-26,5.9*,123
O=C(NCCSc1c[nH]c2ccccc12)c1c(F)cccc1F,.,.,-1,-10,1.2,108
COc1cccc(-c2nn(C)c3sc(C(=O)NCc4ccco4)cc23)c1,92,14,-10,7,0.4,94
Cn1c(NNC(=O)C(c2ccccc2)c2ccccc2)cc(=O)n(C)c1=O,91,13,-1,4,1,95
Cc1ccccc1-n1c(C)nnc1SCC(=O)N(C)C1CCS(=O)(=O)C1 (stereo not given),104,0,10,5,1,97
Cc1cccc(C2NC(=O)c3c(sc(C)c3C)N2)c1O (stereo not given),117,-14,4,-10,1,109
O=C(CCl)Nc1ccccc1C(=O)c1ccccc1,96,7,4,2,1.6,97
COCCn1nnnc1C(C(C)C)N1CCCC(C)C1 (stereo not given),111,-11,-3,-7,1.2,105
CN(c1cc(=O)n2ccccc2n1)C1CCCCC1,106,-2,20,-5,1.3,105
CCCC(=O)Nc1ccc2oc(-c3ccc(OC)c(Br)c3)nc2c1,99,6,49,-11,1.5,108
O=C(Nc1nccs1)c1sc2ccccc2c1Cl,69,38,234*,-6,7*,106
COc1ccc(C(C(=O)NCCC(C)C)N(CCN2CCOCC2)C(=O)Cn2nnc3ccccc32)c(OC)c1 (stereo not given),103,2,-2,-3,0.93,101
COc1ccccc1N(CC(O)Cn1c(C)nc2ccccc21)S(=O)(=O)c1ccccc1 (stereo not given),108,-13,26,8,0.77,93
SMILES,STAT3 act,STAT3 inh,APP 5'UTR act,STAT1 blocker,NF-kB expr up,STAT1 activator
CC(C)(C)c1nnc(NC(=S)Nc2ccccc2)s1,96,6,92,-41,3.6*,140*
O=C(Cc1cccs1)Nc1cccc([N+](=O)[O-])c1,103,3,0,2,1.2,97
CC(=O)OCC(=O)[C@@]12OC3(CCCC3)O[C@@H]1C[C@H]1[C@@H]3CCC4=CC(=O)C=C[C@]4(C)[C@@]3(F)[C@@H](O)C[C@@]12C,103,-1,60,-32,0.47,129*
O=C(CN1CCC(NC(=O)c2ccco2)CC1)Nc1cccc2ccccc12,103,-3,20,4,0.86,96
O=C(Nc1cccc([N+](=O)[O-])c1)c1[nH]ncc1Cl,89,16,112,-38,2.6,134*
CCOc1ccc(C(=O)Nc2cccc(C(=O)O)c2C)cc1Cl,39,75*,44,51*,3.5*,54
NNC(=O)c1ccc(COc2cccc3ccccc23)cc1,95,2,13,-5,0.81,105
N/C(=N\OC(=O)COc1ccc2ccccc2c1Br)c1ccccn1,100,6,67,-42,.,139*
CCOc1ccc2nc(NC(=O)COC)sc2c1,89,19,140*,-43,4.9*,138*
CCC(C)C(=O)N1CCc2cc(-c3csc(N)n3)ccc21 (stereo not given),81,28,86,-35,2,132*
COc1ccc(Oc2ccc(/C=C/C(=O)c3ccc(O)cc3)cc2[N+](=O)[O-])cc1,114,-12,-25,-1,5*,101
C/C(N)=C(/C#N)C(=O)CSc1nnc(-c2ccc(OC(F)F)cc2)o1,117,-18,113,-52,4.8*,148*
O=C(Nc1ccc(Cl)cc1)OCc1cn(-c2ccc(Cl)cc2)nn1,100,6,.,-10,1.4,109
Cc1ccc(N(CC(=O)NC(C)(C)C)C(=O)CNC(=O)c2cccs2)cc1C,102,0,3,-6,1.1,104
c1ccc(-c2csc(Nc3ccc4c(c3)OCCO4)n2)cc1,95,6,187*,-42,4.8*,139*
COc1ccc(-c2noc(-c3cccnc3)n2)cc1OC,100,9,36,-44,1.8,140*
Brc1cccc(-c2nnc(-c3ccccc3)o2)c1,110,-11,56,-34,1,132*
COc1ccc(C2=NC(c3ccccc3)CO2)cc1 (stereo not given),74,28,40,-47,1.4,143*
CN(C)c1ccc(/C=C(\Cl)c2nc3ccccc3s2)cc1,68,40,118,-40,0.8,136*
CCCc1nc2ccc(NC(C)=O)cc2c(=O)n1Cc1ccc(Cl)cc1,114,-14,105,-47,3.7*,143*
C/C(N)=C(/C#N)C(=O)COC(=O)c1cc(-c2ccc(Br)cc2)nc2ccccc12,79,27,-7,2,3.6*,98
O=C(COc1ccccc1C(=O)Nc1ccccc1)c1ccc(Br)cc1,83,25,9,-10,1.2,106
CSCCC(=O)Nc1cc(S(=O)(=O)N2CCOCC2)ccc1N1CCN(C)CC1,100,8,4,7,0.95,94
Cc1ccsc1C(=O)OCC(=O)N1CCc2ccccc2C1,91,16,63,-49,1.1,144*
C/C(=N\Nc1ccccn1)c1ccc(C(C)C)cc1,95,8,17,-24,2.7,122
COC(=O)N/N=C/c1cc(Cl)cc(Cl)c1OCc1ccc(F)cc1,103,-1,-21,9,1.1,92
C[C@@H](C(=O)Nc1ccc2ccccc2c1)[C@H]1C[C@]1(C)[C@H](NS(=O)(=O)c1ccccc1)c1ccccc1,101,-4,6,-1,0.68,101
